Laboratory results reported in ChEMBL document CHEMBL1123174, “Inhibitors of Bacillus subtilis DNA polymerase III. Influence of modifications in the pyrimidine ring of anilino- and (benzylamino)pyrimidines” (J Med Chem, 1986).
Blank lines part the entries; values can stand above or below the compound they belong to.

Assays:
[1] = molecular target: T1, DNA polymerase III PolC-type (Bacillus subtilis (strain 168), UniProt P13267); experiment: Concentration producing 50% inhibition of Bacillus subtilis […] in the presence of dATP using DNA Polymerase assay
[2] = molecular target: T1, DNA polymerase III PolC-type; experiment: Concentration producing 50% inhibition of Bacillus subtilis DNA polymerase III in the absence of dATP using DNA Polymerase assay; NA=Inactive
In short: (§1)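 B. subtilis DNA polymerase III assayed as a truncated reaction: the nucleotide competing with the inhibitor class (dGTP or dATP) was omitted from the mix.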

[3] = molecular target: T1, DNA polymerase III PolC-type; experiment: Concentration producing 50% inhibition of Bacillus subtilis DNA polymerase III in the absence of dGTP using DNA Polymerase assay; settings: read-out: Ki; in short: as §1
[4] = molecular target: T1, DNA polymerase III PolC-type; experiment: Concentration producing 50% inhibition of Bacillus subtilis […] in the presence of dGTP using DNA Polymerase assay
[5] = molecular target: T1, DNA polymerase III PolC-type; experiment: Concentration producing 50% inhibition of Bacillus subtilis DNA polymerase III in the absence of dATP using DNA Polymerase assay; NA= Inactive; in short: as §1
[6] = molecular target: T1, DNA polymerase III PolC-type; experiment: Compound was tested for its inhibitory activity against Bacillus subtilis […] using DNA Polymerase assay; IA=Inactive; in short: as §1
[7] = molecular target: T1, DNA polymerase III PolC-type; experiment: Compound was tested for its inhibitory activity against DNA topoisomerase III Polymerase III using DNA Polymerase assay; IA=Inactive; in short: as §1
[8] = molecular target: T1, DNA polymerase III PolC-type; experiment: Compound was tested for its inhibitory activity against Bacillus subtilis DNA topoisomerase III using DNA Polymerase assay; in short: as §1
[9] = molecular target: T1, DNA polymerase III PolC-type; experiment: Concentration producing 50% inhibition of Bacillus subtilis […] in the absence using DNA Polymerase assay

T1 sequence (P13267 whole entry): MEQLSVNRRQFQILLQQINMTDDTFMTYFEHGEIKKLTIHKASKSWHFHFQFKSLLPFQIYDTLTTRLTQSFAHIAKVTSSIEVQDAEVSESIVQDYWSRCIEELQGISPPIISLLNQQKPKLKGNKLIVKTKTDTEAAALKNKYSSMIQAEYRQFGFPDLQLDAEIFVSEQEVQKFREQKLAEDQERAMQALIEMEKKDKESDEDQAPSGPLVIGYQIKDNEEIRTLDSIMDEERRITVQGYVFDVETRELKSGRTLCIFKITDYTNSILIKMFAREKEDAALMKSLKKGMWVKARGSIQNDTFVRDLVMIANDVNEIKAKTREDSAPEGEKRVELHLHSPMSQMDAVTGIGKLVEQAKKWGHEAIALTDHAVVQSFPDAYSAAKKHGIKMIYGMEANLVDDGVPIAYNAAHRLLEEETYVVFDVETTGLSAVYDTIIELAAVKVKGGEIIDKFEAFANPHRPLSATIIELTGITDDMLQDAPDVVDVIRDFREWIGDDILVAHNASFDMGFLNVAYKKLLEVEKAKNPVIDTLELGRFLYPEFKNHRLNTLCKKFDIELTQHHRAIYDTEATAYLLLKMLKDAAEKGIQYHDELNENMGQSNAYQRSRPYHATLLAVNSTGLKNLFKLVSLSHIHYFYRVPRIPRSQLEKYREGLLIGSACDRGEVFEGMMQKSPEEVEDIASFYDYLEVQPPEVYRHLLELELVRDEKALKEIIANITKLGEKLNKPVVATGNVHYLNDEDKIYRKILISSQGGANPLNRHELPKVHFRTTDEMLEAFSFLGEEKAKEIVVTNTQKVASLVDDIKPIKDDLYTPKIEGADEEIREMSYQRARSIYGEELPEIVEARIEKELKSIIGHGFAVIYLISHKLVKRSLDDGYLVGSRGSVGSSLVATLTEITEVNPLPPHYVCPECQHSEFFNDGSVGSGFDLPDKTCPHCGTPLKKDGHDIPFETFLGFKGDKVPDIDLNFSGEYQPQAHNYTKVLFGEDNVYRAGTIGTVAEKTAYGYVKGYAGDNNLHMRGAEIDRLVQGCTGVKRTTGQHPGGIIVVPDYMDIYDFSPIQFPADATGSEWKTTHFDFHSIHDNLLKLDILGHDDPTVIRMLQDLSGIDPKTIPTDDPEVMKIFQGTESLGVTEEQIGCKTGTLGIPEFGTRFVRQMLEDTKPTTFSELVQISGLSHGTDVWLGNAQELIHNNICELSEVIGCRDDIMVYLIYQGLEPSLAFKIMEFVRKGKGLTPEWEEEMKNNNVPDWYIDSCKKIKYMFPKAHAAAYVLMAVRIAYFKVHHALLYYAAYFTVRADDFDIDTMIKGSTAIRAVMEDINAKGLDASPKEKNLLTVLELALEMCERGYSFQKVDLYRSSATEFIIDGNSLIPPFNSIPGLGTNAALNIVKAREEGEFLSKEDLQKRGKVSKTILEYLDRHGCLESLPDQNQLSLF

Ki [1]: 2 µM
Structure (SMILES): Nc1nc(O)cc(Nc2ccc3c(c2)CCC3)n1

Ki [2]: Not Active
Structure (SMILES): Nc1nc(NCc2ccccc2)cc(SCc2ccccc2)n1

IC50 [3]: 14 µM
Structure (SMILES): Cc1ccc(Nc2nc(O)nc(O)c2Br)cc1

Ki [4]: 0.4 µM
Structure (SMILES): Oc1cc(Nc2ccc3c(c2)CCC3)nc(O)n1

IC50 [3]: 1580 µM
Structure (SMILES): Cc1ccc(Nc2[nH]c(=O)[nH]c(=O)c2C)cc1

Ki [5]: Not Active
Structure (SMILES): Nc1nc(NCc2ccccc2)cc(SCc2ccc(Cl)cc2)n1

Ki [6]: Not Active
Structure (SMILES): Cc1ccc(Nc2nc(O)nc(O)c2N=O)cc1

Ki [1]: 33 µM
Structure (SMILES): Nc1nc(O)cc(NCc2ccccc2)n1

IC50 [3]: 20 µM
Structure (SMILES): O=c1nc(NCc2ccccc2)[nH]c(=O)[nH]1

Ki [7]: Not Active
Structure (SMILES): O=Nc1c(O)nc(O)nc1NCc1ccccc1

Ki [8]: 17 µM
Structure (SMILES): Nc1nc(Cl)cc(NCc2ccccc2)n1

Ki [9]: 436 µM
Structure (SMILES): Cc1c(O)nc(O)nc1NCc1ccccc1

Ki [4]: 7.5 µM
Structure (SMILES): O=c1cc(NCc2ccccc2)[nH]c(=O)[nH]1

IC50 [3]: 9 µM
Structure (SMILES): O=c1[nH]c(NCc2ccccc2)c(I)c(=O)[nH]1

IC50 [3]: 2820 µM
Structure (SMILES): CCc1c(O)nc(O)nc1NCc1ccccc1

Ki [2]: Not Active
Structure (SMILES): CCc1c(O)nc(O)nc1Nc1ccc(C)cc1

IC50 [3]: 9 µM
Structure (SMILES): Oc1nc(O)c(Br)c(NCc2ccccc2)n1

IC50 [3]: 70 µM
Structure (SMILES): Cc1ccc(Nc2nc(=O)[nH]c(=O)[nH]2)cc1
